Experimental data from article PMC3351161 (Nucleic Acids Research, 2012).
Blank lines part the entries; values can stand above or below the molecule they belong to.

What was measured:
Mdc1 = test: Peptide pull-down from HeLa nuclear extract; format: binding, human; conditions: peptide coupled to magnetic beads, SDS-PAGE, western blot
RAD50 = test: Peptide pull-down from HeLa nuclear extract; format: binding, human; conditions: peptide coupled to magnetic beads; band at ∼150 kDa
MRE11 = test: Peptide pull-down from HeLa nuclear extract; format: binding, human; conditions: peptide coupled to magnetic beads; band at ∼80 kDa
[1] = system: Mdc1 FHA domain (M-1 GST-fragment); test: Phosphopeptide pull-down with GST fragment M-1; format: binding, human; conditions: bacterially expressed GST-fusion
[2] = system: Mdc1 BRCT domains (M-8 GST-fragment); test: Phosphopeptide pull-down with GST fragment M-8; format: binding, human; conditions: bacterially expressed GST-fusion
Myc-tagged Mdc1 (1–800) = test: Co-immunoprecipitation of Flag- and Myc-tagged Mdc1; format: cell-based, human; conditions: transiently transfected 293T cells, anti-Flag IP, anti-Myc immunoblot
Procedure, shortened: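 Human Mdc1 residues 1–800, C-terminally tagged with HA/FLAG or Myc, in a pcDNA3.1(+) vector. HEK 293T cells grown in D-MEM with 10% FCS and streptomycin/penicillin (100 U/ml). Transfected with FuGene 6 or calcium phosphate. Immunoprecipitation on anti-FLAG M2 affinity gel; Myc-tagged partner detected by immunoblot with rabbit polyclonal c-Myc antibody.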

endogenous Mdc1 = test: Co-immunoprecipitation of Flag-tagged Mdc1; format: cell-based, human; conditions: 293T cells, with or without IR (10 Gy)
Procedure, shortened: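 HEK 293T cells in D-MEM with 10% FCS and streptomycin/penicillin were transfected (FuGene 6 or calcium phosphate) with FLAG-tagged human Mdc1 residues 1–800 in pcDNA3.1(+). IR was given in an X-ray cabinet at 5–10 Gy/min. Complexes were captured on anti-FLAG M2 affinity gel and probed for endogenous Mdc1.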

binding of FHA domain GST-fusion [1]: bound tightly and specifically | binding of C-terminal BRCT-repeat region GST-fusion [2]: no significant interaction detectable
Molecule: MED[pT]QAIDWDAE[KBtn] [pThr-4 phosphopeptide]
Mdc1 pulled down from HeLa nuclear extract (Mdc1): efficiently pulled down | Mdc1 pulled down from HeLa nuclear extract (Mdc1; listed as phosphopeptide): pulled down by the phosphopeptide only | RAD50 pulled down from HeLa nuclear extract (RAD50): pulled down by the phosphopeptide only | MRE11 pulled down from HeLa nuclear extract (MRE11): pulled down by the phosphopeptide only

B1: Mdc1 (1–800): tagged N-terminal Mdc1 fragment lacking the BRCT domains (protein)
chain: MEDTQAIDWDVEEEEETEQSSESLRCNVEPVGRLHIFSGAHGPEKDFPLHLGKNVVGRMPDCSVALPFPSISKQHAEIEILAWDKAPILRDCGSLNGTQILRPPKVLSPGVSHRLRDQELILFADLLCQYHRLDVSLPFVSRGPLTVEETPRVQGETQPQRLLLAEDSEEEVDFLSERRMVKKSRTTSSSVIVPESDEEGHSPVLGGLGPPFAFNLNSDTDVEEGQQPATEEASSAARRGATVEAKQSEAEVVTEIQLEKDQPLVKERDNDTKVKRGAGNGVVPAGVILERSQPPGEDSDTDVDDDSRPPGRPAEVHLERAQPFGFIDSDTDAEEERIPATPVVIPMKKRKIFHGVGTRGPGAPGLAHLQESQAGSDTDVEEGKAPQAVPLEKSQASMVINSDTDDEEEVSAALTLAHLKESQPAIWNRDAEEDMPQRVVLLQRSQTTTERDSDTDVEEEELPVENREAVLKDHTKIRALVRAHSEKDQPPFGDSDDSVEADKSSPGIHLERSQASTTVDINTQVEKEVPPGSAIIHIKKHQVSVEGTNQTDVKAVGGPAKLLVVSLEEAWPLHGDCETDAEEGTSLTASVVADVRKSQLPAEGDAGAEWAAAVLKQERAHEVGAQGGPPVAQVEQDLPISRENLTDLVVDTDTLGESTQPQREGAQVPTGREREQHVGGTKDSEDNYGDSEDLDLQATQCFLENQGLEAVQSMEDEPTQAFMLTPPQELGPSHCSFQTTGTLDEPWEVLATQPFCLRESEDSETQPFDTHLEAYGPCLSPPRAIPGDQHPESPVHTEPM
modifications: left off: HA/FLAG on one copy and Myc on the other, C-terminal, kept
interaction of Flag-tagged with Myc-tagged Mdc1 (1–800) (Myc-tagged Mdc1 (1–800)): efficiently interacted | co-immunoprecipitation with endogenous Mdc1 (endogenous Mdc1): exclusively in extracts prepared from IR-treated cells
